Measured values taken from ChEMBL document CHEMBL5226313, “Discovery of an Orally Efficacious MYC Inhibitor for Liver Cancer Using a GNMT-Based High-Throughput Screening System and Structure-Activity Relationship Analysis” (J Med Chem, 2021).
The source made the active and inactive calls. No cut-off for these calls is given here.

What was measured:
[1] = molecular target: T1, Glycine N-methyltransferase (Homo sapiens) (UniProt Q14749); assay: Induction of GNMT in human H7GPL cells assessed as fold increase in promoter-driven luciferase reporter expression at 10 uM measured after 24 hrs by luminescence assay relative to control; assay type: cell-based; details: filed as activator
T1 sequence (whole entry): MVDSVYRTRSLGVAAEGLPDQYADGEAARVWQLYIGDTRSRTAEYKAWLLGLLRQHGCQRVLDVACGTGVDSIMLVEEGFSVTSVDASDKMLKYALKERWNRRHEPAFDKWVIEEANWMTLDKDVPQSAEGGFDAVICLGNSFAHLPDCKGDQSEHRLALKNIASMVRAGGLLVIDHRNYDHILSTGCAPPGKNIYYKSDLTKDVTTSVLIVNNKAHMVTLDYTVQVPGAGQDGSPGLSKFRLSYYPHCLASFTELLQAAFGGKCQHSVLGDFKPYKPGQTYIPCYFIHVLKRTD

[2] = molecular target: T1, Glycine N-methyltransferase (Homo sapiens); assay: Induction of GNMT in human H7GPL cells assessed as fold increase in promoter-driven luciferase reporter expression at 2.5 uM measured after 24 hrs by luminescence assay relative to control; assay type: cell-based; details: filed as activator
Procedure, shortened: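 H7GPL cells (Huh7 carrying a stable lentiviral GNMT promoter–luciferase reporter, kept in 1 μg/mL puromycin) treated with compound for 24 h, then luciferase measured. Luciferase activity normalised to cell viability and expressed as fold over solvent control; means ± SD, n = 3.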

[3] = Cytotoxicity against human H7GPL cells at 10 uM measured after 72 hrs by MTS assay; assay type: toxicity, cell-based
Procedure, shortened: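 H7GPL-1 cells seeded at 3 × 10³ per well overnight, then exposed to 10 μM compound for 72 h. Medium replaced with MTS/PMS reagent (20:1) and incubated 1.5 h at 37 °C in 5% CO2; absorbance read at 490 nm. Viability expressed relative to control, where 100% means no cytotoxicity.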

Huh-7 [4] = assay: Antiproliferative activity against human Huh-7 cells assessed as inhibition of cell growth incubated for 72 hrs by Alamar blue assay; assay type: functional, cell-based; details: dose 0.3-80 µM
Procedure, shortened: (§1)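 Cells seeded in 96-well plates and exposed to a range of drug concentrations for 72 h; Alamar Blue added for a further 4 h. Viable cells expressed as percentage of solvent-treated control; means ± SD, n = 3. Cells kept in DMEM with 10% FBS, 2 mM L-glutamine, 0.1 mM non-essential amino acids and antibiotics at 37 °C in humidified CO2.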

Hep 3B2 = assay: Antiproliferative activity against human Hep3B cells assessed as inhibition of cell growth incubated for 72 hrs by Alamar blue assay; assay type: functional, cell-based; details: dose 0.3-80 µM; procedure, shortened: as §1
HepG2 [5] = assay: Antiproliferative activity against human HepG2 cells assessed as inhibition of cell growth incubated for 72 hrs by Alamar blue assay; assay type: functional, cell-based; details: dose 0.3-80 µM; procedure, shortened: as §1
HepG2 [6] = assay: Inhibition of colony formation in human HepG2 cells after 10 days by crystal violet staining based assay; assay type: functional, cell-based; details: dose 0.6-10 µM, time 10.0 day
Procedure, shortened: (§2)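 Cells seeded at 1 × 10⁴ per well overnight in six-well plates, then exposed to the specified drug concentrations for 10 days at 37 °C in 5% CO2. Surviving colonies stained with crystal violet and counted; means ± SD, n = 3.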

Huh-7 [7] = assay: Inhibition of colony formation in human Huh-7 cells after 10 days by crystal violet staining based assay; assay type: functional, cell-based; details: dose 0.6-10 µM, time 10.0 day; procedure, shortened: as §2
Huh-7 [8] = assay: Antitumor activity against human Huh-7 cells xenografted in mouse tumor model assessed as reduction in tumor volume at 10 to 25 mg/kg, po treated for 30 days; assay type: functional, organism-based; details: dose 10-25 mg/kg, time 30.0 day
Procedure, shortened: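 Huh7 xenografts (1 × 10⁶ cells s.c., right flank) in female Balb/c nude mice aged 5–6 weeks. After tumors became palpable, mice were randomised and dosed orally every day at 10 or 25 mpk, or solvent; sorafenib 25 mpk as comparator. Caliper monitoring of tumor growth over about 4 weeks; mean ± SE, n = 6.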

[9] = Toxicity in NOD-SCID mouse assessed as survival at 10 to 25 mg/kg, po treated for 30 days; assay type: organism-based; details: in vivo, 720 h, dose 10-25 mg/kg, time 30 day
Procedure, shortened: (§3)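 Huh7 cells (1 × 10⁶) were injected subcutaneously into the right flank of five- to six-week-old female mice. Once tumours were palpable, mice were randomised and dosed orally every day for 30 days at 10 or 25 mpk, with vehicle and sorafenib (25 mpk) groups alongside. Survival, body weight, liver function tests and organ morphology were monitored during treatment.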

[10] = Toxicity in NOD-SCID mouse assessed as body weight at 10 to 25 mg/kg, po treated for 30 days; assay type: organism-based; details: in vivo, 720 h, dose 10-25 mg/kg, time 30 day; procedure, shortened: as §3
[11] = Toxicity in NOD-SCID mouse assessed as liver function at 10 to 25 mg/kg, po treated for 30 days; assay type: organism-based; details: in vivo, 720 h, dose 10-25 mg/kg, time 30 day; procedure, shortened: as §3
[12] = Toxicity in NOD-SCID mouse assessed as organ morphology at 10 to 25 mg/kg, po treated for 30 days; assay type: organism-based; details: in vivo, 720 h, dose 10-25 mg/kg, time 30 day; procedure, shortened: as §3
Huh-7 [13] = assay: Effect on HDAC1 protein expression in human Huh-7 cells at 0.6 to 10 uM incubated for 24 hrs by immunoblot analysis; assay type: functional, cell-based; details: dose 0.6-10 µM
Procedure, shortened: (§4)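 Huh7 or HepG2 cells exposed to the indicated concentrations for 24 h. Lysates prepared in RIPA buffer with phosphatase inhibitors (10 mM Na3VO4, 1 mM NaF, 5 mM NaPPi) and protease inhibitor cocktail; protein quantified by Bio-Rad assay. HDAC1 and HDAC2 detected by immunoblot, with GAPDH as loading control.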

Huh-7 [14] = assay: Effect on HDAC2 protein expression in human Huh-7 cells at 0.6 to 10 uM incubated for 24 hrs by immunoblot analysis; assay type: functional, cell-based; details: dose 0.6-10 µM; procedure, shortened: as §4
HepG2 [15] = assay: Effect on HDAC1 protein expression in human HepG2 cells at 0.6 to 10 uM incubated for 24 hrs by immunoblot analysis; assay type: functional, cell-based; details: dose 0.6-10 µM; procedure, shortened: as §4
HepG2 [16] = assay: Effect on HDAC2 protein expression in human HepG2 cells at 0.6 to 10 uM incubated for 24 hrs by immunoblot analysis; assay type: functional, cell-based; details: dose 0.6-10 µM; procedure, shortened: as §4
HepG2 [17] = assay: Inhibition of MYC mRNA expression in human HepG2 cells at 0.6 to 10 uM incubated for 24 hrs by immunoblot analysis; assay type: functional, cell-based; details: dose 0.6-10 µM, in the assay text read “qRT-PCR analysis” for “immunoblot analysis”
Procedure, shortened: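 Huh7 or HepG2 cells treated with the indicated concentrations for 24 h. Myc mRNA measured by qRT-PCR and expressed as fold over solvent control; means ± SD, n = 3.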

Huh-7 [18] = assay: Reduction in MYC protein expression in tumor of mouse xenografted with human Huh-7 cells at 10 to 25 mg/kg, po treated for 30 days; assay type: functional, organism-based; details: dose 10-25 mg/kg, time 30.0 day
Procedure, shortened: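 Tumors taken from Huh7 xenografted nude mice dosed orally every day at 10 or 25 mpk. Tumor lysates prepared in RIPA buffer containing phosphatase and protease inhibitors. MYC and GNMT detected by immunoblot with β-actin as loading control; n = 6 mice per group.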

Huh-7 [19] = assay: Increase in p21 expression in human Huh-7 cells at 0.6 to 10 uM incubated for 24 hrs by qRT-PCR analysis; details: dose 0.6-10 µM
[20] = Drug uptake in NOD-SCID mouse assessed as compound level in liver tissue at 25 mg/kg, po treated for 30 days; details: in vivo, 720 h
[21] = molecular target: T1, Glycine N-methyltransferase (Homo sapiens); assay: Induction of GNMT in human H7GPL cells assessed as fold increase in promoter-driven luciferase reporter expression measured after 24 hrs by luminescence assay relative to control; assay type: cell-based; details: filed as activator, dose 0.15-10 µM
Huh-7 [22] = assay: Induction of GNMT mRNA expression in human Huh-7 cells at 2.5 uM measured after 24 hrs by qRT-PCR analysis; assay type: functional, cell-based
Procedure, shortened: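 Huh7 cells exposed to 2.5 μM for 24 h, then RNA harvested. GNMT mRNA quantified by qRT-PCR, normalised to an internal control and expressed as fold over solvent control; means ± SD, n = 3.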

Huh-7 [23] = assay: Induction of GNMT protein expression in human Huh-7 cells at 2.5 uM measured after 24 hrs; assay type: functional, cell-based
Huh-7 [24] = assay: Antitumor activity against human Huh-7 cells xenografted in mouse tumor model assessed as inhibition of tumor growth at 25 to 300 mg/kg, po treated for 30 days; assay type: functional, organism-based; details: dose 25-300 mg/kg, time 30.0 day
Procedure, shortened: (§5)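 Female Balb/c nude mice, 5–6 weeks old, injected subcutaneously in the right flank with 1 × 10⁶ Huh7 cells. Once tumors were palpable, animals were randomised and dosed orally every day for 30 days at 25, 100 or 300 mpk, or vehicle; sorafenib 25 mpk as reference group. Tumors measured by caliper throughout; body weight recorded during treatment.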

[25] = Toxicity in mouse xenografted with human Huh-7 cells assessed as body weight at 25 to 300 mg/kg, po treated for 30 days; assay type: organism-based; details: in vivo, 720 h, dose 25-300 mg/kg, time 30 day; procedure, shortened: as §5

Row | SMILES | fold change (FC) [1] | fold change (FC) [2] | further results
1 | C/C(=N\NC(=O)c1cccc(O)c1)c1ccccn1 | 6.66 | 13.3 | 
2 | O=C(N/N=C/c1ccccn1)c1cc2ccccc2cc1O | 1.09 | 1.79 | 
3 | COc1ccccc1C(=O)N/N=C(\C)c1ccccn1 | 1.31 | 1.72 | 
4 | C/C(=N\NC(=O)c1cc2ccccc2cc1O)c1ccccc1 | 1.37 | 1.16 | 
5 | C/C(=N\NC(=O)c1cc2ccccc2cc1O)c1ccc[nH]1 | 1.04 | 1.22 | 
6 | COc1ccc(/C(C)=N/NC(=O)c2cc3ccccc3cc2O)cc1 | 0.9 | 1.2 | 
7 | O=C(N/N=C/c1ccco1)c1cc2ccccc2cc1O | 1.04 | 1.22 | 
8 | C/C(=N\NC(=O)c1cc2ccccc2cc1O)c1cccnc1 | 1.15 | 1.33 | 
9 | C/C(=N\NC(=O)c1cc2ccccc2cc1O)c1cccs1 | 1.42 | 1.24 | 
10 | C/C(=N\NC(=O)c1ccccc1N)c1ccccn1 | 11 | 0.93 | 
11 | C/C(=N\NC(=O)c1ccc(O)cc1O)c1ccccn1 | 1.5 | 4.88 | 
12 | c1ccc(-n2ncc3c(N4CCC5(CC4)OCCO5)ncnc32)cc1 |  |  | Activity [3]: Non-Toxic
13 | O=C(N/N=C/c1ccc2ccccc2n1)c1cc2ccccc2cc1O | 1.01 | 1.11 | 
14 | O=C(NN=C(c1ccccn1)c1ccccn1)c1ccccc1O | 5.86 | 4.55 | 
15 | C/C(=N\NC(=O)c1ccccc1O)c1ccccn1 | 9.79 | 0.38 | 
16 | c1ccc(OCc2nc3ccccc3s2)cc1 [2-(PHENOXYMETHYL)BENZOTHIAZOLE] |  |  | Activity [3]: Non-Toxic
17 | O=C(N/N=C/c1ccc[nH]1)c1cc2ccccc2cc1O | 1.56 | 1.19 | 
18 | C/C(=N\NC(=O)c1c(O)cccc1O)c1ccccn1 | 11 | 0.61 | 
19 | Cc1ccc(COc2ccc3ccc(=O)oc3c2)cc1 |  |  | Activity [3]: Non-Toxic
20 | O=C(N/N=C/c1cccs1)c1cc2ccccc2cc1O | 1.36 | 0.12 | 
21 | C/C(=N\NC(=O)c1cccnc1N)c1ccccn1 | 8.26 | 11.1 | Activity (Huh-7 [4]): Dose-Dependent Effect; Activity (Hep 3B2): Dose-Dependent Effect; Activity (HepG2 [5]): Dose-Dependent Effect; inhibition (HepG2 [6]): Dose-Dependent Effect; inhibition (Huh-7 [7]): Dose-Dependent Effect; inhibition (Huh-7 [8]): Active; Activity [9]: Non-Toxic; Activity [10]: Non-Toxic; Activity [11]: Non-Toxic; Activity [12]: Non-Toxic; Activity (Huh-7 [13]): inactive; Activity (Huh-7 [14]): inactive; Activity (HepG2 [15]): inactive; Activity (HepG2 [16]): inactive; inhibition (HepG2 [17]): Active; Activity (Huh-7 [18]): Active; Activity (Huh-7 [19]): Active; Drug uptake [20]: Active
22 | C/C(=N\NC(=O)c1cc2ccccc2cc1O)c1ccc2ccccc2n1 | 0.99 | 3.31 | 
23 | C/C(=N\NC(=O)c1cc2ccccc2cc1O)c1ccco1 | 1.18 | 1.42 | 
24 | C/C(=N\NC(=O)c1cc2ccccc2cc1O)c1ccccn1 |  | 6.7 | Activity [3]: Non-Toxic; Activity [21]: Dose-Dependent Effect; Activity (Huh-7 [22]): Active; Activity (Huh-7 [23]): Active; inhibition (Huh-7 [24]): Active; Activity [25]: Non-Toxic
25 | O=C(NN=C(c1ccccn1)c1ccccn1)c1ccc(O)cc1O | 1.14 | 4.7 | 
26 | O=C(N/N=C/c1ccccn1)c1ccccc1O | 0.88 | 1.4 | 
27 | C/C(=N\NC(=O)c1ccccc1)c1ccccn1 | 6.96 | 0.59 | 
28 | O=C(NN=C(c1ccccn1)c1ccccn1)c1cc2ccccc2cc1O | 5.94 | 7.56 | 
29 | C/C(=N\NC(=O)c1cc2ccccc2cc1O)c1ccc([N+](=O)[O-])cc1 | 0.9 | 1.01 | 
